ChEMBL document CHEMBL1138950, “Benzimidazole derivatives bearing substituted biphenyls as hepatitis C virus NS5B RNA-dependent RNA polymerase inhibitors: structure-activity relationship studies and identification of a potent and highly selective inhibitor JTK-109” (J Med Chem, 2006)

What was measured:
[1] = Distribution coefficient, log D at pH 7.2; assay type: physicochemical; details: octanol/water
Huh-5-2 = experiment: Viability of Huh5-2 cells by MTT assay; assay type: functional; details: Homo sapiens
Hepatitis C virus [2] = experiment: Inhibition of HCV subgenomic RNA replication in Huh5-2 cells after 48 hrs by replicon assay; assay type: functional, organism-based, Hepacivirus hominis; details: Huh-5-2, 48 h
Procedure, shortened: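 Huh-5-2 cells (Huh-7-derived, genotype 1b subgenomic replicon with luciferase reporter) seeded at 5 × 10^3 per well in DMEM with 10% FBS, 37 °C, 5% CO2; compounds added next day, 48 h exposure; luciferase activity read. EC50 is the concentration reducing replication by 50%. Triplicate, mean of three experiments.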

[3] = Apparent permeability in Caco-2 cells; assay type: ADME, cell-based; details: human
[4] = biological target: RNA-directed RNA polymerase (Hepacivirus hominis, UniProt O39930); experiment: Inhibition of HCV 1b BK six His-tagged C-terminal truncated 544 amino acid NS5B RNA dependent RNA polymerase; set-up: species or system Hepatitis C virus subtype 1b
Procedure, shortened: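 HCV genotype 1b (BK) NS5B lacking 47 C-terminal residues, His6-tagged, E. coli-expressed; 7 nM enzyme with 5 µg HCV 3′X RNA template-primer, 50 µM each ATP/GTP/CTP, 2 µM UTP plus [3H]-UTP; pH 7.5 Tris, 5 mM MgCl2. Compounds in DMSO (5% final). 60 min at 25 °C; TCA-precipitable radioactivity read. Triplicate, mean of three experiments.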

[5] = Plasma concentration in rat at 30 mg/kg, po after 2 hrs; assay type: ADME, organism-based; set-up: dose 30 mg/kg, route oral
Procedure, shortened: (§1)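 Rats dosed orally at 30 mg/kg; plasma sampled at 1 and 2 h; n = 2 or 3.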

[6] = Plasma concentration in rat at 30 mg/kg, po after 1 hr; assay type: ADME, organism-based; set-up: dose 30 mg/kg, route oral; procedure, shortened: as §1
[7] = Therapeutic index, CC50 for viability of Huh5-2 cells/EC50 for inhibition of HCV subgenomic RNA replication; assay type: cell-based, Huh-5-2; details: human, read-out: Ratio CC50/EC50
Hepatitis C virus [8] = experiment: Inhibition of HCV subgenomic RNA replication in Huh5-2 cells at 10 uM after 48 hrs by replicon assay; assay type: functional, Hepacivirus hominis; details: Huh-5-2, 48 h

Chain of RNA-directed RNA polymerase (O39930 whole entry, the tested form may be a part): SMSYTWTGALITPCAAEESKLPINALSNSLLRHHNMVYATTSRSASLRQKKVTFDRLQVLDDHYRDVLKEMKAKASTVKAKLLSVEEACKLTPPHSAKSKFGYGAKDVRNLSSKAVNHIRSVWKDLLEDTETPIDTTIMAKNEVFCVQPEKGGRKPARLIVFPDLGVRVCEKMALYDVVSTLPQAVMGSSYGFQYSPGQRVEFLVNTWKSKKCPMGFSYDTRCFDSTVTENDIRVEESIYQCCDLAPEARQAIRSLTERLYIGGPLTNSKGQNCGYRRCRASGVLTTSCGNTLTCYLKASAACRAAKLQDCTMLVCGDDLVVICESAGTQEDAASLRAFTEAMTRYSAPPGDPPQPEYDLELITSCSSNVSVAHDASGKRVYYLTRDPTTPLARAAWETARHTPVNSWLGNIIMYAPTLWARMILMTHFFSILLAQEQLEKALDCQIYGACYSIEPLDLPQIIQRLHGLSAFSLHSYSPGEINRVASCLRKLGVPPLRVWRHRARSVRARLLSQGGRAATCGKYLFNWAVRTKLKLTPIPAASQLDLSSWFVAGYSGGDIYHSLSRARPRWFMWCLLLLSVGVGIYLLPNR

SMILES	logD [1]	CC50 (Huh-5-2) [nM]	EC50 (Hepatitis C virus [2]) [nM]	Papp [3] [×10⁻⁶ cm/s]	IC50 [4] [nM]	concentration at 2 h [5] [nM]	concentration at 1 h [6] [nM]	selectivity ratio [7]	inhibition at 10 µM (Hepatitis C virus [8]) [%]
O=C(O)c1ccc(-c2ccc(Cl)cc2COc2ccc(-c3nc4cc(C(=O)O)ccc4n3C3CCCCC3)cc2)cc1	3.26	> 50000	> 10000	23.4	58	–	–	–	–
O=C(O)c1ccc2c(c1)nc(-c1ccc(OCc3cc(C(=O)N4CCOCC4)ccc3-c3ccc(Cl)cc3)cc1F)n2C1CCCCC1	–	25000	280	–	14	500	1100	89	–
CC(=O)Nc1ccc(-c2ccc(Cl)cc2)c(COc2ccc(-c3nc4cc(C(=O)O)ccc4n3C3CCCCC3)c(F)c2)c1	–	24000	460	–	14	300	1000	52	–
Cc1nc(COc2ccc(-c3nc4cc(C(=O)O)ccc4n3C3CCCCC3)cc2)c(-c2ccc(Cl)cc2)o1	–	39000	> 10000	–	580	–	–	–	30
